Source: PubChem (several laboratories)
Sampled rows, rich in hits. Any-hit rate of the full collection: about 2.2%.
Yeast superoxide: lowers age-related superoxide in aged yeast cells. S. cerevisiae aged cells, superoxide DHE fluorescence; stronger effect = lower value. superoxide response (% of plate mean), % at 10 µM. 0.18% of 330,000 active;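 active = superoxide response under a set limit, about three screen SD below normal, cut at about 65% in these data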;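 also: yeast aged for seven days with compound at 30 °C before DHE staining; 100% = average MFI of all compound-treated wells on the plate with controls excluded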
PHOSPHO1 block: inhibitors of human PHOSPHO1 phosphatase | Q8TCT1 | 1.1% of 290,000 active | inhibition, % at 13.3 µM | recombinant PHOSPHO1, absorbance phosphatase assay | AID 1565; in the data active = inhibition above about 60%
Target sequence (Q8TCT1 whole entry, looked up): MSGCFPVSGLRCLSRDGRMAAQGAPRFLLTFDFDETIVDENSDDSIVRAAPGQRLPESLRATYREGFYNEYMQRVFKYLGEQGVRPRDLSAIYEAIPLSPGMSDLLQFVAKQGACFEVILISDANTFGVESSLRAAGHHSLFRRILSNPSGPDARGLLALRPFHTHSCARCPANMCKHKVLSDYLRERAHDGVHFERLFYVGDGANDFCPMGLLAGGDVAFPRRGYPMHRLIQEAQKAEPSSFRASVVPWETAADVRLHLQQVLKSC
PvdQ acylase: P. aeruginosa PvdQ acylase inhibition | AID 488965 | inhibition, % at 10 µM | 0.063% of 340,000 active | purified PvdQ acylase, fluorescence plate reader; in the data active = inhibition above about 30%, passing the limit was not always enough;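 also: 0% = vehicle neutral wells and 100% = reference inhibitor wells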
IMP-1 inh: inhibitors of Pseudomonas aeruginosa IMP-1 metallo-beta-lactamase | purified IMP-1, nitrocefin hydrolysis, epi-absorbance fluorescence | inhibition, % at 5.6 µM | 0.45% of 290,000 active | AID 1556;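 active = inhibition above the mean plus 3 SD of all compounds in the same screening run, cut at about 4.5% in these data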;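 also: 0% = IMP-1 with DMSO and 100% = DMSO wells lacking enzyme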
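System: Purified recombinant IMP-1 metallo-beta-lactamase enzyme | Measured by: Fluorescence quenching readout, ex 480/em 530 nm | Replication: Singlicate | Incubation: 15 min preincubation plus 25 min reaction at 25 °C | Evaluation: Percent inhibition from optical density relative to buffer-blank wells | Benchmarks: DMSO with and without IMP-1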
VIM-2 inh: inhibitors of Pseudomonas aeruginosa VIM-2 metallo-beta-lactamase; AID 1527; purified VIM-2, nitrocefin hydrolysis, epi-absorbance fluorescence; inhibition, % at 5.6 µM; 0.89% of 290,000 active;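 active = inhibition above the mean of all tested compounds plus 3 SD, cutoff set per screening run, cut at about 7.5% in these data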;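 also: red hydrolysis product quenches plate fluorescence so inhibitors raise well fluorescence; 0% = enzyme with DMSO and 100% = DMSO without enzyme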
Numbers without * were called inactive; . = no result given.

SMILES	Yeast superoxide	PHOSPHO1 block	PvdQ acylase	IMP-1 inh	VIM-2 inh
CCc1ccc2[nH]c(=O)c(C(c3nnnn3CCOC)N3CCN(c4ccccc4)CC3)cc2c1 (stereo not drawn)	93.2	85.6*	4.0	-3.3	-2.5
CC(C)N(C(=O)c1ccc(C(=O)Nc2ccc([N+](=O)[O-])cc2)cc1)C(C)C	75.0	24.7	1.8	5.6*	1.7
Cc1cc(C)c(C)c(S(=O)(=O)N2CCC(C(=O)NC3=NCCS3)CC2)c1C	89.9	.	3.5	.	.
Cc1ccccc1OCc1n[nH]c(=S)n1-c1cccc(Cl)c1	101.9	-101.9	-5.2	-3.4	-6.5
O=C1c2ccccc2C(=O)N1CSc1nnc2c3ccccc3n(CCc3ccccc3)c2n1	95.1	7.8	-14.7	3.1	-0.9
CSc1nc(N)c(NC(=O)c2ccc(Br)o2)c(=O)[nH]1	103.0	66.3*	-13.0	-2.5	-2.5
O=C(C[n+]1ccc(C(=O)NCc2ccccc2)cc1)c1ccc(Cl)cc1	92.6	38.1	-2.2	-3.7	-2.6
O=C(c1ccco1)N1CCN(Cc2cc(=O)c(OCc3ccccc3F)co2)CC1	109.4	.	-16.6	.	.
O=C(Cc1cccc2ccccc12)N/N=C/c1ccc(Sc2cccc3cccnc23)o1	103.5	80.2*	.	-4.9	-3.5
Cc1cc2nnc(SCC(=O)N(C)C3CCS(=O)(=O)C3)n2c2ccccc12 (stereo not drawn)	101.2	32.1	-2.0	-3.2	7.6
CC(C)C[C@@H](CN1CCCC1CN1C(=S)NC[C@@H]1Cc1ccc(O)cc1)N1C[C@H](Cc2ccc(O)cc2)N(CCc2ccccc2)C1=S (stereo partly drawn)	.	.	9.7	.	.
CN(c1ccccc1)S(=O)(=O)c1ccc(C(=O)OCC(=O)NCc2cccs2)cc1	110.9	18.8	8.1	-2.0	-1.2
CCc1nc2ccc(C(=O)N(C)CC(=O)Nc3ccc(F)c(F)c3F)cc2nc1CC	.	.	-13.4	.	.
CC1CCN(S(=O)(=O)c2ccc(N/N=C(/C#N)C(N)=O)cc2)CC1	95.2	76.7*	-3.5	-1.9	-1.4
Cc1ccc(NC(=S)NNC(=O)c2cn(C)nc2C)cc1	98.7	88.9*	3.8	-3.7	-1.5
Cn1c(-c2ccccc2)c(/C=N/NC(=O)c2cccnc2)c2ccccc21	90.6	-2.7	-1.2	-3.0	-2.4
Cc1cc(C)n2c(=S)[nH]nc2n1	102.3	96.1*	-5.2	-2.8	10.7*
CCOc1ccc(NC(=O)NC2(C(=O)NCc3ccco3)CCCCC2)cc1	83.0	30.4	-4.9	-3.8	-1.9
CCn1ncc(CN2CCCC(C(=O)c3cccc(OC(C)C)c3)C2)c1C (stereo not drawn)	116.9	9.7	3.5	-0.6	-0.8
CC1CCN(CCCNC(=O)c2ccc3c(Cl)c4c(nc3c2)CCCC4)CC1	107.0	13.9	-9.1	-0.7	11.2*
COc1cc(CNc2ccccc2SC)ccc1O	100.4	72.1*	-2.0	-2.6	0.6
O=C(CCN1C(=O)/C(=C/c2ccccc2Cl)SC1=S)NN1CCOCC1	103.6	31.9	-5.8	4.5*	3.6
Cc1cccc(CSc2nnc(-c3ccccn3)n2N)c1	97.9	63.4*	-16.5	-1.6	-2.6
Cc1ccc(-c2n[nH]c(=S)n2/N=C/C=C/c2ccccc2[N+](=O)[O-])cc1	91.5	99.2*	0.5	-2.9	-5.2
CN(CC(=O)Nc1ccc(Cl)c(Cl)c1)C(=O)CC1OC(=O)c2ccccc21 (stereo not drawn)	96.1	.	-8.7	.	.
SMILES	Yeast superoxide	PHOSPHO1 block	PvdQ acylase	IMP-1 inh	VIM-2 inh
COc1ccc2cc(C(c3nnnn3C3CCCC3)N3CCc4ccccc4C3)c(=O)[nH]c2c1 (stereo not drawn)	95.0	97.8*	-1.5	-3.2	-0.4
COc1ccc(/C=N/NC(=O)c2ccc(N3CCCC3=O)cc2)cc1	87.7	-60.5	-3.3	-1.4	-3.3
CC1(C)C(C=C(Cl)Cl)C1C(=O)Nc1ccc([N+](=O)[O-])cc1 (stereo not drawn)	99.2	-1.3	.	-3.6	-1.1
COC(=O)C(NC(=O)c1cccnc1Cl)C(C)C (stereo not drawn)	93.7	28.5	-14.1	-2.2	-1.5
N#Cc1c(-c2ccncc2)c2c([nH]c1=S)CCCC2	102.1	76.8*	-0.5	-5.0	-2.2
CCOC(=O)CC(=O)CSc1ccc2nnc(-c3ccc(F)cc3)n2n1	87.0	81.2*	-3.3	0.4	2.6
COc1cc(NC(=O)CSc2ncnc3c2cnn3Cc2ccccc2)cc(OC)c1	100.1	28.6	3.8	4.5*	-0.8
O=C(NC(=S)Nc1ccc(Cc2ccncc2)cc1)c1ccccc1F	106.5	62.9*	8.1	-4.3	-3.5
CC1=C([N+](=O)[O-])C(c2ccccc2Cl)NC(=O)N1C (stereo not drawn)	95.7	60.0*	-15.4	-2.7	-1.4
COc1ccc(Nc2c3ccccc3nc3ccccc23)cc1	101.4	.	-11.6	-4.2	9.2*
